Columns and labels:
[1] = molecular target: T1, Nuclear receptor subfamily 1 group I member 3 (Mus musculus, UniProt O35627, F171A); test: Activation of mouse CAR F171A mutant expressed in HEK293 cells at 10 uM by mammalian one-hybrid assay; format: cell-based; details: hek293, 10 µM
[2] = molecular target: T1, Nuclear receptor subfamily 1 group I member 3; test: Enhancement of nuclear co-repressor receptor binding to mouse CAR F171A mutant […] at 10 uM by yeast two-hybrid assay; format: cell-based
Procedure, shortened: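 Yeast two-hybrid assay. Yeast co-expressing wild-type or mutant mouse CAR LBD and the NCoR partner were selected on SD plates lacking leucine and tryptophan. Pooled, amplified colonies were treated with DMSO or test chemical for 3.5 h. β-galactosidase activity was normalized to cell density and referenced to the 10 µM androstenol interaction (=100). Mean ± standard deviation of two determinations, each in triplicate.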

[3] = molecular target: T2, Nuclear receptor subfamily 1 group I member 3 (Mus musculus, UniProt O35627, L212A); test: Effect on steroid receptor co-activator 1 binding to mouse CAR L212A mutant […] at 10 uM by yeast two-hybrid assay; format: cell-based; details: read-out: Activity
T2 sequence (O35627 whole entry L212A, the tested form may be a part): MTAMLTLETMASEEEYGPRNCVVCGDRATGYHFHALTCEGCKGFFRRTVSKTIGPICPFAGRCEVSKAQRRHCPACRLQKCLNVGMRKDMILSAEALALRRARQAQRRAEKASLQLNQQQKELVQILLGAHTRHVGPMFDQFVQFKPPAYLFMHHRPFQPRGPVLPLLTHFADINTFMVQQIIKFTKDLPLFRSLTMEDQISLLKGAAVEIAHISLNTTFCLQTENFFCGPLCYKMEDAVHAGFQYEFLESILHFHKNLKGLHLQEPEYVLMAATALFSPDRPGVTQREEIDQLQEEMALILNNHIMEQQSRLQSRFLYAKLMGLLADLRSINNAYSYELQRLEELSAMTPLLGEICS
Procedure, shortened: (§1)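 Yeast two-hybrid assay. Yeast co-expressing wild-type or mutant mouse CAR LBD and the SRC-1 partner were selected on SD plates lacking leucine and tryptophan. Random colonies were pooled and amplified, then treated with DMSO or test chemical for 3.5 h. β-galactosidase activity was normalized to cell density and set relative to wild-type mCAR + SRC-1 with DMSO (=100). Mean ± standard deviation of two determinations, each in triplicate.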

[4] = molecular target: T3, Nuclear receptor subfamily 1 group I member 3 (Mus musculus, UniProt O35627, L253F); test: Effect on nuclear co-repressor receptor binding to mouse CAR L253F mutant […] at 10 uM by yeast two-hybrid assay; format: cell-based; details: read-out: Activity
T3 sequence (O35627 whole entry L253F, the tested form may be a part): as the sequence (O35627 whole entry L212A, the tested form may be a part) above, with A212L, L253F counted along it
Procedure, shortened: (§2)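 Yeast expressing wild-type or mutant mouse CAR LBD plus NCoR, selected on SD plates lacking leucine and tryptophan. Pooled colonies treated with DMSO or compound for 3.5 h. β-Galactosidase activity normalized to cell density. Reference is 10 µM androstenol (=100). Mean ± SD of two independent determinations, each in triplicate.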

[5] = molecular target: Nuclear receptor subfamily 1 group I member 3 (Mus musculus, UniProt O35627, Y336A); test: Decrease in steroid receptor coactivator 1 binding to mouse CAR Y336A mutant […] at 10 uM by yeast two-hybrid assay; format: cell-based; details: read-out: Activity
Chain of Nuclear receptor subfamily 1 group I member 3 (Mus musculus, UniProt O35627, Y336A) (O35627 whole entry Y336A): as the sequence (O35627 whole entry L212A, the tested form may be a part) above, with A212L, Y336A counted along it
Procedure, shortened: as §2, with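 “SRC-1,” for “NCoR,”, “wild-type CAR + SRC-1 with DMSO” for “10 µM androstenol”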

[6] = molecular target: T4, Nuclear receptor subfamily 1 group I member 3 (Mus musculus, UniProt O35627, T350A); test: Decrease in nuclear co-repressor receptor binding to mouse CAR T350A mutant […] at 10 uM by yeast two-hybrid assay; format: cell-based; design: scale not given: the % may be the effect or the level left
T4 sequence (O35627 whole entry T350A): as the sequence (O35627 whole entry L212A, the tested form may be a part) above, with A212L, T350A counted along it

[7] = molecular target: T5, Nuclear receptor subfamily 1 group I member 3 (Mus musculus, UniProt O35627); test: Activation of mouse CAR
T5 sequence (O35627 whole entry): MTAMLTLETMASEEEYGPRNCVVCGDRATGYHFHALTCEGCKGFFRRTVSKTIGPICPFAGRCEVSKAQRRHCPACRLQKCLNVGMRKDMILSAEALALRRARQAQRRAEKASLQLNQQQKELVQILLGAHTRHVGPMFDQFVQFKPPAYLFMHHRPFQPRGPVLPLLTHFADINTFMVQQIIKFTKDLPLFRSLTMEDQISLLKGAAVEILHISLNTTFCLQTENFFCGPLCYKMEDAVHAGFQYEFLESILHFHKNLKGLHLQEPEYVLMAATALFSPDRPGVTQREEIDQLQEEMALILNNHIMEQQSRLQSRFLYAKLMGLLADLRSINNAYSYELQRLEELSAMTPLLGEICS
Procedure, shortened: (§3)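 GAL4-DBD fused to mouse CAR LBD (residues 118-358), wild-type or point mutant, cotransfected with UASx4-tk-luc reporter and pCMVβ into HEK293 cells. Cells were exposed to final 1 µM, 2 µM or 10 µM test chemical, or 0.1% v/v DMSO, for 24 h after transfection. Luciferase was normalized to β-galactosidase and set against empty GAL4 vector (=1.0). Mean ± standard deviation, three independent experiments.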

[8] = molecular target: T6, Nuclear receptor subfamily 1 group I member 3 (Mus musculus, UniProt O35627, H213A); details: HEK293, mouse, read-out: Activity
T6 sequence (O35627 whole entry H213A): as the sequence (O35627 whole entry L212A, the tested form may be a part) above, with A212L, H213A counted along it

[9] = molecular target: Nuclear receptor subfamily 1 group I member 3 (Mus musculus, UniProt O35627, T350M); details: HEK293, mouse, read-out: Activity
Chain of Nuclear receptor subfamily 1 group I member 3 (Mus musculus, UniProt O35627, T350M) (O35627 whole entry T350M): as the sequence (O35627 whole entry L212A, the tested form may be a part) above, with A212L, T350M counted along it

[10] = molecular target: T7, Nuclear receptor subfamily 1 group I member 3 (Mus musculus, UniProt O35627, F171L); details: HEK293, mouse
T7 sequence (O35627 whole entry F171L): as the sequence (O35627 whole entry L212A, the tested form may be a part) above, with F171L, A212L counted along it

[11] = molecular target: T7, Nuclear receptor subfamily 1 group I member 3; test: Decrease in nuclear co-repressor receptor binding to mouse CAR F171L mutant […] at 10 uM by yeast two-hybrid assay; format: cell-based; design: scale not given: the % may be the effect or the level left; procedure, shortened: as §2
[12] = molecular target: T7, Nuclear receptor subfamily 1 group I member 3; test: Enhancement of steroid receptor coactivator 1 binding to mouse CAR F171L mutant […] at 10 uM by yeast two-hybrid assay; format: cell-based; procedure, shortened: as §1
[13] = molecular target: T2, Nuclear receptor subfamily 1 group I member 3; test: Enhancement of steroid receptor co-activator 1 binding to mouse CAR L212A mutant […] at 10 uM by yeast two-hybrid assay; format: cell-based
[14] = molecular target: T8, mouse CAR (NR1I3), wild type (Mus musculus, UniProt O35627); test: Activation of wild type mouse CAR expressed in HEK293 cells at 10 uM by mammalian one-hybrid assay; format: cell-based; details: HEK293 cells expressing wild type mouse CAR, read-out: FC
T8 sequence (O35627 whole entry): T5 sequence (O35627 whole entry)
Procedure, shortened: (§4)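 GAL4 DBD fused to mouse CAR LBD (residues 118-358), wild type or point mutant, cotransfected with UASx4-tk-luc reporter and pCMVβ into HEK293 cells. Cells cultured with DMSO (0.1% v/v) or compound (final 1, 2 or 10 µM). Lysed 24 h post-transfection. Luciferase normalized to β-galactosidase, expressed relative to empty GAL4 vector (=1.0). Mean ± SD, three independent experiments.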

[15] = molecular target: Nuclear receptor subfamily 1 group I member 3 (Mus musculus, UniProt O35627, S251L); details: HEK293, mouse, read-out: Activity
Chain of Nuclear receptor subfamily 1 group I member 3 (Mus musculus, UniProt O35627, S251L) (O35627 whole entry S251L): as the sequence (O35627 whole entry L212A, the tested form may be a part) above, with A212L, S251L counted along it

[16] = molecular target: T4, Nuclear receptor subfamily 1 group I member 3; details: HEK293, mouse, read-out: Activity
[17] = molecular target: T3, Nuclear receptor subfamily 1 group I member 3; details: HEK293, mouse, read-out: Activity
[18] = molecular target: T7, Nuclear receptor subfamily 1 group I member 3; test: Decrease in mouse CAR F171L mutant activation expressed in HEK293 cells at 10 uM by mammalian one-hybrid assay; format: cell-based; details: read-out: Activity; procedure, shortened: as §4
[19] = molecular target: T6, Nuclear receptor subfamily 1 group I member 3; details: HEK293, mouse, read-out: Activity; remark: listed apart in the source
[20] = molecular target: T5, Nuclear receptor subfamily 1 group I member 3; test: Activation of wild type mouse CAR expressed in HEK293 cells at 2 uM by mammalian one-hybrid assay; format: cell-based; details: hek293, 2 µM; procedure, shortened: as §3

T1 sequence (O35627 whole entry F171A): as the sequence (O35627 whole entry L212A, the tested form may be a part) above, with F171A, A212L counted along it

SMILES | Activity [1] [%] | Activity [2] | activity at 10 µM [3] [%] | activity at 10 µM [4] [%] | inhibition at 10 µM [5] [%] | Activity [6] | Activity [7] | inhibition at 10 µM [8] [%] | inhibition at 10 µM [9] [%] | activity at 10 µM [10] [%] | Activity [11] | Activity [12] | Activity [13] | fold induction at 10 µM [14] | inhibition at 10 µM [15] [%] | inhibition at 10 µM [16] [%] | inhibition at 10 µM [17] [%] | inhibition at 10 µM [18] [%] | inhibition at 10 µM [19] [%] | Activity [20] [%]
COc1ccc(C(=O)CCCc2ccccc2)cc1 | > 100 | >= 50% | < 50 | < 50 | ≥ 50 | >= 50% | Active | 50 | 50 | < 50 |  |  |  |  |  |  |  |  |  | 
COc1ccccc1CC(CC(=O)Cc1ccccc1)OC (stereo not drawn) | > 100 |  |  |  |  | >= 50% | Active | 50 | < 50 |  | >= 50% | > 50% | > 150% | 2 | < 50 | 50 | ≥ 50 |  |  | 
Clc1cnc(Oc2ccc(Oc3ncc(Cl)cc3Cl)cc2)c(Cl)c1 |  |  |  |  |  |  |  |  |  |  |  |  |  | 2 |  |  |  |  |  | 
C[C@]12CC[C@@H](O)C[C@@H]1CC[C@@H]1[C@@H]2CC[C@]2(C)C=CC[C@@H]12 [ANDROSTENOL] |  |  | < 50 |  |  | >= 50% |  |  |  | < 50 | >= 50% |  |  |  |  |  | ≥ 50 | < 50 | ≥ 50 | 
Clc1ccccc1C(c1ccccc1)(c1ccccc1)n1ccnc1 [CLOTRIMAZOLE] |  |  |  |  |  |  |  |  |  |  |  |  |  |  |  |  |  |  |  | 40
COc1ccc(C(c2ccc(OC)cc2)C(Cl)(Cl)Cl)cc1 [METHOXYCHLOR] | < 50 | >= 50% |  | < 50 | ≥ 50 | >= 50% |  |  |  |  |  | >= 50% | >= 50% |  | < 50 | 50 |  | < 50 | ≥ 50 | 40
